# Source: publication PMC9476207 (ACS Omega, 2022)
# Key:
# Assay type in all cases: cell-based, human
# [1] = test system: A549 cells; assay: Reactive oxygen species; details: 18f at 5, 3 and 1.5 μM, 48 h
# Method in brief: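 A549 cells (1 × 10^5, six-well) were grown 24 h, then exposed to test compound at 1.5, 3 and 5 μM for 48 h. 0.05% H2O2 positive control was added 1 h before the end. Cells were PBS-washed and loaded with DCFH-DA (10 mM as printed) for 30 min in the dark, rewashed, and viewed by inverted fluorescence microscopy.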
# [2] = test system: A549 cells; assay: Loss of mitochondrial membrane potential; details: A549, 48 h
# Method in brief: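 A549 cells (1 × 10^5/mL/well, six-well plates) were treated for 48 h with 1.5, 3.0 or 5.0 μM test compound; paclitaxel served as positive control. After an ice-cold PBS wash, cells took up rhodamine-123 (final 0.2 mM) for 20–30 min in the dark in the incubator. Cells were washed again and fluorescence was assessed qualitatively by microscopy.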
# [3] = test system: A549 cells; assay: Apoptosis assay through DAPI staining; details: 18f at 5, 3 and 1.5 μM, 48 h, paclitaxel positive control
compound,measurement,setting,value
CC(=O)O[C@H]1C(=O)[C@@]2(C)[C@H]([C@H](OC(=O)c3ccccc3)[C@]3(O)C[C@H](OC(=O)[C@H](O)[C@@H](NC(=O)c4ccccc4)c4ccccc4)C(C)=C1C3(C)C)[C@]1(OC(C)=O)CO[C@@H]1C[C@@H]2O [paclitaxel],"intracellular ROS (DCFDA fluorescence, qualitative)",[1],higher in the treated groups
same,loss of mitochondrial membrane potential (rhodamine-123 fluorescence),[2]; 18f at 3.0 μM,quite similar
same,loss of mitochondrial membrane potential (rhodamine-123 fluorescence),"[2]; 18f at 5 μM, paclitaxel at its IC50 doses",maximum loss in the mitochondrial membrane potential
same,nuclear morphological changes (DAPI staining),[3],"chromatin condensation, nuclear blebbing, and formation of apoptotic bodies"
